# Source: PMC10730135 (Human Vaccines & Immunotherapeutics, 2023)
# Entries after “also recorded” stand apart in the source; their conditions may differ.
# Columns and labels:
# [1] = tested on: HLA-A2 molecules on T2 cell surface; test: T2 cell binding assay; set-up: species or system human; details: in words
# Summary of the method: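 T2 cells (1 × 10^6/mL) incubated 18 h at 37°C, 5% CO2 with 50 µg/mL peptide in RPMI-1640 plus 3 µg/mL human β2-microglobulin; no-peptide blank included. Washed three times in PBS, stained 30 min with FITC anti-HLA-A2, MFI read by flow cytometry. FI = (MFI peptide − MFI blank)/MFI blank. Classes: FI >1.0 high, 0.5–1.0 medium, <0.5 low.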
# [2] = tested on: T2 cells loaded with peptide P7; test: Cytotoxicity assay; format: cell-based, human; details: LDH release, effector:target 50:1, 4 h; mean±standard deviation; SD
# Summary of the method: (§1)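 Effectors: CD8+ T cells from HLA-A2+ donor PBMCs, co-cultured 10:1 with peptide- or protein-loaded DCs. rhIL-2 20 ng/mL from day 2; restimulated days 7 and 12; collected day 15. Targets grown in RPMI-1640/10% FBS. After 4 h, supernatant incubated with LDH substrate 30 min at RT in the dark, then stopped and read at OD490. Killing % = (experimental − effector and target spontaneous release)/(target maximum − target spontaneous release).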
# [3] = tested on: CD8+T cells; test: IFN-γ ELISA of DC/CD8+T cell co-culture supernatant; format: cell-based, human; details: for IFN-γ content in culture medium (ELISA): 12th day of co-cultivation of DCs and CD8+T cells, compared with NP-CTL; for capacity of induced CTLs to produce IFN-γ: ELISA and ELISPOT taken together, compared to other peptides of CT23
# [4] = tested on: OVCAR-3 (HLA-A *0201+, CT23+); test: Cytotoxicity assay; format: cell-based, human; details: LDH release, effector:target 50:1, 4 h; mean±standard deviation; SD
# Summary of the method: as §1
# [5] = tested on: U87 (HLA-A *0201+,CT23+); test: Cytotoxicity assay; format: cell-based, human; details: LDH release, effector:target 50:1, 4 h; mean±standard deviation; SD
# Summary of the method: as §1
# [6] = tested on: SKOV3 (HLA-A *0201−, CT23+); test: Cytotoxicity assay; format: cell-based, human; details: LDH release, effector:target 50:1, 4 h
# Summary of the method: as §1
# [7] = tested on: T2 cells without loading peptides; test: Cytotoxicity assay; format: cell-based, human; details: LDH release, effector:target 50:1, 4 h
# Summary of the method: as §1
# [8] = tested on: CTLs; test: IFN-γ ELISPOT of peptide-induced CTLs; format: cell-based, human; details: CTLs 1 × 10^5 cells/well, 20 hours; compared to NP-CTL
# Summary of the method: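 CTLs from HLA-A2+ donor CD8+ T cells stimulated with DCs loaded with peptide (50 μg/mL) or recombinant protein (100 μg/mL). Ratio 10:1, rhIL-2 20 ng/mL, restimulation days 7 and 12, harvested day 15. Added to anti-IFN-γ-coated wells with PHA positive and background control wells; 20 h at 37°C, 5% CO2. Biotinylated antibody, streptavidin–enzyme conjugate and substrate added; spots counted by analyzer.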
sequence,measurement,setting,value
RLSNNVEEL [P2],binding affinity to HLA-A2 molecules (class by FI),[1],higher binding affinity
ALLVLCYSI [P7],killing rate of P7-induced CTLs on T2 cells loaded with peptide P7,[2],64.95 ± 6.09%
same,IFN-γ content in culture medium (ELISA),[3],highest IFN-γ secretion
same,capacity of induced CTLs to produce IFN-γ,[3],stronger capacity to produce IFN-γ
same,binding affinity to HLA-A2 molecules (class by FI),[1],higher binding affinity; also recorded: highest binding affinity
same,killing rate of peptide-induced CTLs on OVCAR-3,[4],31.81 ± 9.82%
same,killing rate of peptide-induced CTLs on U87,[5],31.42 ± 0.85%
same,killing effect of peptide-induced CTLs on HLA-A*0201 negative SKOV3 tumor cells,[6],no killing effect; also recorded: did not exhibit any killing effect
same,killing effect of P7-induced CTLs on T2 cells without loaded peptide P7,[7],did not exhibit any significant killing effect; also recorded: no killing effect
same,number of IFN-γ-positive cells (ELISPOT),[8],significant statistical difference
LLASQSLSI [P6],IFN-γ content in culture medium (ELISA),[3],statistical significance compared with NP-CTL
same,capacity of induced CTLs to produce IFN-γ,[3],stronger capacity to produce IFN-γ
same,binding affinity to HLA-A2 molecules (class by FI),[1],higher binding affinity
MIMENIQEL [P5],binding affinity to HLA-A2 molecules (class by FI),[1],higher binding affinity
ALLTPTWKA [P1],IFN-γ content in culture medium (ELISA),[3],statistical significance compared with NP-CTL
same,capacity of induced CTLs to produce IFN-γ,[3],stronger capacity to produce IFN-γ
same,binding affinity to HLA-A2 molecules (class by FI),[1],higher binding affinity
VLCSQPVSI [P3],binding affinity to HLA-A2 molecules (class by FI),[1],moderate
QLPHTEALL [P4],IFN-γ content in culture medium (ELISA),[3],statistical significance compared with NP-CTL
same,capacity of induced CTLs to produce IFN-γ,[3],stronger capacity to produce IFN-γ
same,binding affinity to HLA-A2 molecules (class by FI),[1],higher binding affinity
